According to publication PMC9704493 (RSC Advances, 2022):

Assays:
MRC-5 fibroblasts = test: MTT cell viability assay, MRC-5 normal fibroblasts; assay type: cell-based, human; conditions: for GI50: Homo sapiens, MRC5, 72 h, read-out: GI50 values (M) mean ± SD, MRC-5; for more active against the carcinoma cell lines than MRC-5: selectivity over MRC-5
How it was run: (§1)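 Cells were seeded at 3 × 10^3 per well and grown for 24 h at 37 °C/5% CO2. A T0 plate was read at dosing and the others after 72 h. MTT (5 mg mL−1 in PBS) was added for 2.5 h, formazan dissolved in DMSO, and absorbance read at 550 nm. GI50 was interpolated, in triplicate. SI compares MRC-5 with cancer-line activity.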

MCF-7 cells [1] = test: Cell count assay, MCF-7; assay type: cell-based; conditions: Homo sapiens, MCF7, 72 h, read-out: growth inhibition, cell count
How it was run: (§2)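 Cancer lines were grown in RPMI 1640 with 10% FBS and 1% glutamine at 37 °C/5% CO2, at ≤30 passages. Cells were seeded at 2 × 10^4 per well in 6-well plates and exposed to test compound at 5 or 10 μM for 72 h. Cells were counted by haemocytometer and expressed as % of control (mean ± SD), from 2 independent experiments in triplicate.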

HCT-116 cells [2] = test: Clonogenic assay, HCT-116 colony formation; assay type: cell-based, human; conditions: 24 h exposure, second group, printed as HCT-116; for colony formation: 10 μM
How it was run: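 HCT-116 cells (RPMI 1640, 10% FBS, 1% glutamine) were seeded at 400 per well in 6-well plates and left to attach for 24 h. They were given test compound at 5 or 10 μM for 24 h, with medium alone as control. Cells were then washed with cold PBS and grown in fresh medium at 37 °C until control colonies reached ≥50 cells. Colonies were methanol-fixed, stained with 0.05% methylene blue and counted. Survival fraction is % of control, from five independent trials (n = 2 each).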

[3] = test system: MCF-7 breast cancer cells; test: MTT cell viability assay, MCF-7; assay type: cell-based, human; conditions: for GI50: Homo sapiens, MCF7, 72 h, read-out: GI50 values (M) mean ± SD, MCF-7; for Selectivity indices (SI), MCF-7: MCF-7 versus MRC-5 fibroblasts
How it was run: as §1

[4] = test system: HCT-116 colorectal carcinoma cells; test: MTT cell viability assay, HCT-116; assay type: cell-based, human; conditions: for Selectivity indices (SI), HCT-116: HCT-116 versus MRC-5 fibroblasts; for GI50: Homo sapiens, HCT-116, 72 h, read-out: GI50 values (M) mean ± SD, HCT-116
How it was run: as §1

HCT-116 cells [5] = test: Cell count assay, HCT-116; assay type: cell-based; conditions: Homo sapiens, HCT-116, 72 h, read-out: growth inhibition, cell count
How it was run: as §2

[6] = test system: caspases 3 and 7 in MCF-7 cells; test: Caspase-3/7 activity assay, MCF-7; assay type: cell-based, human; conditions: MCF-7, 5 and 10 μM, 72 h
How it was run: (§3)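 Cells kept in log growth (passaged twice weekly, 37 °C/5% CO2, ≤30 passages) were seeded at 3 × 10^3 per well in opaque white 96-well plates and allowed 24 h at 37 °C. Test compound was added at 5 and 10 μM from fresh 10 mM DMSO stocks for 72 h. Homogeneous caspase-3/7 reagent was added and mixed at 300–500 rpm for 30 s. After 30 min at room temperature, fluorescence was read at 499 nm and 521 nm. Experiments were run in triplicate and reported as mean ± SD.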

[7] = test system: caspases 3 and 7 in HCT-116 cells; test: Caspase-3/7 activity assay, HCT-116; assay type: cell-based, human; conditions: HCT-116, 5 and 10 μM, 72 h
How it was run: as §3

PARP-1 in HCT-116 cells = test: Western blot of whole and cleaved PARP, HCT-116; assay type: cell-based, human; conditions: HCT-116, 5 and 10 μM, 24 h
How it was run: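 HCT-116 cells were seeded at 1–2 × 10^6 per dish, attached for 24 h, then exposed to test compound at 5 or 10 μM for 24 h. Lysate protein was measured by Bradford assay, and 50 μg per sample was run on SDS-PAGE and blotted to nitrocellulose. Blots were probed for PARP-1, with GAPDH as loading control, and quantified by densitometry. Data are mean ± SD of three independent experiments, analysed by ANOVA with Dunnett's test.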

ERK1/2 = test: Preliminary ERK1/2 inhibition experiments
HCT-116 cells [8] = test: Cell cycle assay; assay type: cell-based, human; conditions: HCT-116, 5 and 10 μM, 24 h
How it was run: (§4)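 Cells were seeded in 10 cm dishes at 7 × 10^5 (control, 24 h) or 4 × 10^5 (48 and 72 h) per dish and left 24 h at 37 °C. They were then treated with test compound at 5 or 10 μM for 24 h. Floating and trypsinised cells were pooled, PBS-washed, held in cold hypotonic fluorochrome solution overnight at 4 °C in the dark, and analysed by flow cytometry (three internal repeats).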

MCF-7 cells [9] = test: Cell cycle assay; assay type: cell-based, human; conditions: 24 h; for accumulation of events in G2/M phase: control 11%
How it was run: as §4

Row | GI50 [3] | GI50 [4] | Structure (SMILES) | GI50 (MRC-5 fibroblasts) | inhibition at 10 µM (MCF-7 cells [1]) | colony formation (HCT-116 cells [2]) | Selectivity indices (SI), MCF-7 [3] | Selectivity indices (SI), HCT-116 [4] | inhibition at 5 µM (HCT-116 cells [5]) | inhibition at 10 µM (HCT-116 cells [5]) | caspase 3 and 7 activation [6] | caspase 3 and 7 activation [7] | more active against the carcinoma cell lines than MRC-5 (MRC-5 fibroblasts) | further results
1 | 1.7e-06 ± 3e-07 M | 4.2e-06 ± 1e-06 M | N#Cc1ccc(-c2csc(NN=Cc3c(F)c(F)c(F)c(F)c3F)n2)cc1 [3a′, 2-(2-((Pentafluorophenyl)methylene)hydrazinyl)-4-(4-cyanophenyl) thiazole] | 1.16e-05 ± 6e-07 M | 90 to 95% | completely prevented colony formation | 6.8 | 2.8 | – | – | – | – | – | –
2 | 2.54e-05 ± 1.6e-06 M | 1.1e-06 ± 5e-07 M | N#Cc1ccc(-c2csc(NN=Cc3c(Cl)cccc3Cl)n2)cc1 [Compound 3n, 2-(2-(2,6-Dichlorobenzylidene)hydrazinyl)-4-(4-cyanophenyl) thiazole] | 1.21e-05 ± 4e-07 M | – | – | 0.5 | 11 | 50 to 55% | 100% | – | – | – | –
3 | 1e-06 ± 4e-07 M | 1.6e-06 ± 1e-07 M | Cc1cccc(C=NNc2nc(-c3ccc(C#N)cc3)cs2)c1O [Compound 3f, 2-(2-(2-Hydroxy-3-methylbenzylidene) hydrazinyl)-4-(4-cyanophenyl) thiazole] | 1.73e-05 ± 7e-07 M | 100% | completely inhibiting colony formation | 17.3 | 10.8 | – | – | Significant dose-dependent caspase activation | Significant dose-dependent caspase activation | > 10 × | SI over MRC-5 fibroblasts (MRC-5 fibroblasts; cancer cell line not given): > 10; inhibition at 5 µM (MCF-7 cells [1]): 55 to 60%; inhibition of colony formation (HCT-116 cells [2]; 5 μM): completely inhibiting colony formation; PARP-1 cleavage (PARP-1 in HCT-116 cells): induces concentration-dependent PARP-1 cleavage; whole PARP expression (PARP-1 in HCT-116 cells): down-regulation of whole PARP; ERK1/2 inhibition (ERK1/2): showed ERK1/2 inhibition; Pre-G1 events (HCT-116 cells [8]): 5–8%; accumulation of events in G2/M phase (MCF-7 cells [9]; MCF-7, 5 μM): 23%; accumulation of events in G2/M phase (MCF-7 cells [9]; MCF-7, 10 μM): 28%; pre-G1 cell populations (MCF-7 cells [9]; MCF-7, 5 and 10 μM): negligible
4 | 7e-06 ± 3e-07 M | 4.4e-06 ± 3e-07 M | N#Cc1ccc(-c2csc(NN=Cc3cc(Br)ccc3O)n2)cc1 [Compound 3h, 2-(2-(5-Bromo-2-hydroxybenzylidene) hydrazinyl)-4-(4-cyanophenyl) thiazole] | 1.58e-05 ± 2e-07 M | 65 to 70% | – | 2.3 | 3.6 | – | – | – | – | – | –
5 | 3.9e-06 ± 5e-07 M | 1.6e-06 ± 2e-07 M | N#Cc1ccc(-c2csc(NN=Cc3sccc3Br)n2)cc1 [3b′, 2-(2-((3-Bromothiophen-2-yl)methylene)hydrazinyl)-4-(4-cyanophenyl) thiazole] | 1.95e-05 ± 3e-07 M | – | completely prevented colony formation | 5 | 12.2 | 50 to 55% | 90 to 95% | Significant dose-dependent caspase activation | Significant dose-dependent caspase activation | > 5 × | –
